In ChEMBL document CHEMBL3352049, “Taxanes with high potency inducing tubulin assembly overcome tumoural cell resistances” (Bioorg Med Chem, 2014):
Activity calls are given as the source filed them. No cut-off for these calls is given here.

Legend:
[1] = molecular target: Tubulin (Bos taurus) (UniProt Q6B856+Q862L2+Q862F3); assay: Induction of calf brain tubulin polymerization assessed as tubulin concentration required to form microtubules by electron microscopy
Outline: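 Critical tubulin concentration found by centrifugation and quantification of the polymer formed. Polymers adsorbed onto formvar/carbon-coated copper grids, stained with 1% uranyl acetate, and viewed by electron microscopy at 100 kV.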

[2] = Cytotoxicity against human A2780AD cells by MTT assay; type: functional, cell-based; details: A2780 ADR
[3] = system: A2780; assay: Cell cycle arrest at G2/M phase in human A2780 cells at 60 nM after 20 hrs by flow cytometry; type: functional, cell-based
[4] = system: 1A9; assay: Cytotoxicity against human 1A9 cells by MTT assay; type: functional, cell-based
Outline: (§1)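 MTT assay run as a modified version of an earlier method. IC50 in nM is the mean ± SEM of three independent assays. Relative resistance is the IC50 in the resistant line (1A9 tubulin mutants, or βIII-transfected HeLa) divided by the IC50 in the parental line (1A9 or HeLa).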

[5] = Cell cycle arrest at G2/M phase in human A2780AD cells at 30 nM after 20 hrs by flow cytometry; type: functional, cell-based; details: A2780 ADR
[6] = Resistance ratio of IC50 for human A2780AD cells to IC50 for human A2780 cells; type: functional, A2780 ADR
[7] = system: microtubule (Bos taurus); assay: Binding affinity to microtubule (Bos taurus) after 30 mins at 40 degC by flutax-2 displacement method
[8] = Cell cycle arrest at G2/M phase in human A2780AD cells at 60 nM after 20 hrs by flow cytometry; type: functional, cell-based; details: A2780 ADR
[9] = system: microtubule (Bos taurus); assay: Binding affinity to microtubule (Bos taurus) after 30 mins at 32 degC by flutax-2 displacement method
[10] = system: 1A9; assay: Resistance ratio of IC50 for human 1A9/A8 cells to IC50 for human 1A9 cells; type: functional
[11] = system: microtubule (Bos taurus); assay: Binding affinity to microtubule (Bos taurus) after 30 mins at 37 degC by flutax-2 displacement method
[12] = system: microtubule (Bos taurus); assay: Binding affinity to microtubule (Bos taurus) after 30 mins at 35 degC by flutax-2 displacement method
[13] = Cytotoxicity against human 1A9PTX22 cells by MTT assay; type: functional, cell-based; details: 1A9/ptx-22; outline: as §1
[14] = system: HeLa; assay: Cytotoxicity against human HeLa cells transfected with wild-type tubulin beta3 by MTT assay; type: functional, cell-based; outline: as §1
[15] = Cytotoxicity against human 1A9/A8 cells by MTT assay; type: functional, cell-based; outline: as §1
[16] = system: microtubule (Bos taurus); assay: Binding affinity to microtubule (Bos taurus) after 30 mins at 26 degC by flutax-2 displacement method
[17] = system: 1A9; assay: Resistance ratio of IC50 for human 1A9PTX10 cells to IC50 for human 1A9 cells; type: functional
Outline: (§2)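 Relative resistance is the IC50 in the 1A9 tubulin-mutant line divided by the IC50 in parental 1A9 ovarian carcinoma cells. Each IC50 (nM) is the mean ± SEM of three independent assays.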

[18] = system: A2780; assay: Cell cycle arrest at G2/M phase in human A2780 cells at 30 nM after 20 hrs by flow cytometry; type: functional, cell-based
[19] = system: HeLa; assay: Resistance ratio of IC50 for human HeLa cells transfected with wild-type tubulin beta3 to IC50 for human HeLa cells; type: functional
Outline: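 Relative resistance is the IC50 in HeLa cells transfected with wild-type βIII-tubulin divided by the IC50 in parental HeLa cells. Each IC50 (nM) is the mean ± SEM of three independent assays.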

[20] = system: microtubule (Bos taurus); assay: Binding affinity to microtubule (Bos taurus) after 30 mins at 42 degC by flutax-2 displacement method
[21] = system: A549; assay: Cell cycle arrest at G2/M phase in human A549 cells at 60 nM after 20 hrs by flow cytometry; type: functional, cell-based
[22] = system: HeLa; assay: Cytotoxicity against human HeLa cells by MTT assay; type: functional, cell-based; outline: as §1
[23] = system: microtubule (Bos taurus); assay: Binding affinity to microtubule (Bos taurus) after 30 mins at 27 degC by flutax-2 displacement method
[24] = Cytotoxicity against human 1A9PTX10 cells by MTT assay; type: functional, cell-based; details: 1A9/ptx-10; outline: as §1
[25] = system: A549; assay: Cell cycle arrest at G2/M phase in human A549 cells at 30 nM after 20 hrs by flow cytometry; type: functional, cell-based
[26] = system: 1A9; assay: Resistance ratio of IC50 for human 1A9PTX22 cells to IC50 for human 1A9 cells; type: functional; outline: as §2
[27] = Cytotoxicity against human MCF7/R cells by MTT assay; type: functional, cell-based; details: MCF7R
[28] = system: A2780; assay: Cytotoxicity against human A2780 cells by MTT assay; type: functional, cell-based
[29] = system: microtubule (Bos taurus); assay: Binding affinity to microtubule (Bos taurus) after 30 mins at 30 degC by flutax-2 displacement method
[30] = system: A549; assay: Effect on microtubule cytoskeleton in human A549 cells assessed as induction of micronuleated cells with short microtubules in cytoplasm at 60 to 120 nM after 24 hrs by immunofluorescence assay; type: cell-based
Outline: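 A549 cells were grown overnight on coverslips, then given DMSO vehicle or ligand (60 or 120 nM) for 24 h. Cells were permeabilized with Triton X-100 and fixed in 3.7% formaldehyde. Microtubules were stained with DM1A α-tubulin antibody and DNA with Hoechst 33342. Preparations were viewed by epifluorescence microscopy.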

[31] = system: microtubule (Bos taurus); assay: Binding affinity to paclitaxel site of microtubule (Bos taurus) after 30 mins at 35 degC by epothilone B displacement method
[32] = system: microtubule (Bos taurus); assay: Binding affinity to paclitaxel site of microtubule (Bos taurus) after 30 mins at 30 degC by epothilone B displacement method
[33] = system: microtubule (Bos taurus); assay: Binding affinity to paclitaxel site of microtubule (Bos taurus) after 30 mins at 40 degC by epothilone B displacement method
[34] = system: microtubule (Bos taurus); assay: Binding affinity to paclitaxel site of microtubule (Bos taurus) after 30 mins at 26 degC by epothilone B displacement method
[35] = system: MCF7; assay: Cytotoxicity against human MCF7 cells by MTT assay; type: functional, cell-based
[36] = system: A549; assay: Effect on microtubule cytoskeleton in human A549 cells assessed as induction of MS bundles of microtubules near membrane and nucleus at 50 to 500 nM after 24 hrs by immunofluorescence assay; type: cell-based
Outline: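 A549 cells grown overnight on 12 mm round coverslips, then exposed 24 h to DMSO vehicle or ligand at serial concentrations. Permeabilized with Triton X100, fixed in 3.7% formaldehyde. Microtubules stained with DM1A anti-α-tubulin monoclonal, DNA with Hoechst 33342. Viewed by epifluorescence microscopy and imaged with a cooled CCD camera.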

| Activity [1] [µM] | Kb [7] [×10⁷ /M] | Kb [12] [×10⁷ /M] | Kb [16] [×10⁷ /M] | Kb [29] [×10⁷ /M] | SMILES | IC50 [2] [nM] | Activity [3] | IC50 [4] [nM] | Ratio IC50 [6] | Ratio IC50 [10] | IC50 [13] [nM] | IC50 [14] [nM] | IC50 [15] [nM] | Ratio IC50 [17] | Ratio IC50 [19] | IC50 [22] [nM] | IC50 [24] [nM] | IC50 [27] [nM] | IC50 [28] [nM] | Activity [30] | other results |
| --- | --- | --- | --- | --- | --- | --- | --- | --- | --- | --- | --- | --- | --- | --- | --- | --- | --- | --- | --- | --- | --- |
| 3.6 | 355 | 628 | 612 | 748 | CCC(=O)O[C@H]1C(=O)[C@@]2(C)[C@H]([C@H](OC(=O)c3cccc(N=[N+]=[N-])c3)[C@]3(O)C[C@H](OC(=O)[C@H](O)[C@@H](NC(=O)OC(C)(C)C)c4ccccc4)C(C)=C1C3(C)C)[C@]1(OC(C)=O)CO[C@@H]1C[C@@H]2O | 9.1 | – | 3.1 | 1.3 | 1.2 | 12 | 16 | 3.8 | 0.4 | 1.7 | 9.2 | 2.4 | 153 | 7 | Active | IC50 [35]: 1.9 nM |
| 2.9 | 52 | 87 | 124 | 85 | C/C=C(\C)C(=O)N[C@@H](c1ccccc1)[C@@H](O)C(=O)O[C@H]1C[C@@]2(O)[C@@H](OC(=O)c3cccc(N=[N+]=[N-])c3)[C@@H]3[C@]4(OC(C)=O)CO[C@@H]4C[C@H](OC(=O)CC)[C@@]3(C)C(=O)[C@H](O)C(=C1C)C2(C)C | 14 | – | 2.3 | 5.2 | 0.9 | 1.9 | 10.2 | 2 | 5 | 3.2 | 3.2 | 11.6 | – | – | Active | Ratio IC50 [26]: 0.83 |
| 2.4 | – | – | – | – | CC(=O)O[C@@]12CO[C@@H]1C[C@H](O)[C@@]1(C)C(=O)[C@H](O)C3=C(C)[C@@H](OC(=O)[C@H](O)[C@@H](NC(=O)OC(C)(C)C)c4ccccc4)C[C@@](O)([C@@H](OC(=O)c4ccccc4)[C@H]21)C3(C)C [DOCETAXEL] | 290 | – | – | – | – | – | – | – | – | – | – | – | – | – | – | – |

Continued, molecule first:

| SMILES | Activity [1] [µM] | Kb [7] [×10⁷ /M] | Kb [12] [×10⁷ /M] | Kb [16] [×10⁷ /M] | Kb [29] [×10⁷ /M] | IC50 [2] [nM] | Activity [3] | IC50 [4] [nM] | Ratio IC50 [6] | Ratio IC50 [10] | IC50 [13] [nM] | IC50 [14] [nM] | IC50 [15] [nM] | Ratio IC50 [17] | Ratio IC50 [19] | IC50 [22] [nM] | IC50 [24] [nM] | IC50 [27] [nM] | IC50 [28] [nM] | Activity [30] | other results |
| --- | --- | --- | --- | --- | --- | --- | --- | --- | --- | --- | --- | --- | --- | --- | --- | --- | --- | --- | --- | --- | --- |
| CC(=O)O[C@@]12CO[C@@H]1C[C@H](O)[C@@]1(C)C(=O)[C@H](OC(=O)C3CC3)C3=C(C)[C@@H](OC(=O)[C@H](O)[C@H](C=C(C)C)NC(=O)OC(C)(C)C)C[C@@](O)([C@@H](OC(=O)c4ccccc4)[C@H]21)C3(C)C | 0.9 | 7 | 8 | 12 | 10 | 10.9 | Active | 5 | 2.1 | 2.4 | 7.9 | 11.2 | 12.2 | 2.2 | 5.3 | 2.1 | 10.8 | 2.1 | 5.2 | Active | Activity [5]: Active; Activity [8]: Active; Kb [9]: 9 ×10⁷ /M; Kb [11]: 7 ×10⁷ /M; Activity [18]: Active; Kb [20]: 6 ×10⁷ /M; Activity [21]: Active; Kb [23]: 11 ×10⁷ /M; Activity [25]: Active; Ratio IC50 [26]: 1.6 |
| CCC(=O)O[C@H]1C(=O)[C@@]2(C)[C@H]([C@H](OC(=O)c3cccc(OC)c3)[C@]3(O)C[C@H](OC(=O)[C@H](O)[C@H](C=C(C)C)NC(=O)OC(C)(C)C)C(C)=C1C3(C)C)[C@]1(OC(C)=O)CO[C@@H]1C[C@@H]2O | 0.6 | – | – | – | – | 10.5 | Active | 3.3 | – | – | 4.9 | 4.8 | 4 | – | – | 5.7 | 2.9 | 0.33 | 3.4 | Active | Kb [31]: 478 ×10⁷ /M; Activity [5]: Active; Activity [8]: Active; Kb [32]: 545 ×10⁷ /M; Kb [33]: 318 ×10⁷ /M; Activity [18]: Active; Activity [21]: Active; Kb [34]: 731 ×10⁷ /M; Activity [25]: Active |
| CC(=O)O[C@H]1C(=O)[C@@]2(C)[C@H]([C@H](OC(=O)c3ccccc3)[C@]3(O)C[C@H](OC(=O)[C@H](O)[C@H](CC(C)C)NC(=O)OC(C)(C)C)C(C)=C1C3(C)C)[C@]1(OC(C)=O)CO[C@@H]1C[C@@H]2O | 1.6 | 2.7 | 2.4 | 3 | 2.7 | 29.1 | Active | 2.4 | 7.9 | 4.7 | 4.95 | 11.2 | 11.5 | 0.7 | 2.5 | 4.4 | 1.75 | 2.8 | 3.7 | Active | Activity [5]: Active; Activity [8]: Active; Kb [9]: 2.7 ×10⁷ /M; Kb [11]: 2.3 ×10⁷ /M; Activity [18]: Active; Kb [20]: 2.5 ×10⁷ /M; Activity [21]: Active; Kb [23]: 2.8 ×10⁷ /M; Activity [25]: Active; IC50 [35]: 0.35 nM; Ratio IC50 [26]: 2 |
| CC(=O)O[C@H]1C(=O)[C@@]2(C)[C@H]([C@H](OC(=O)c3ccccc3)[C@]3(O)C[C@H](OC(=O)[C@H](O)[C@@H](NC(=O)c4ccccc4)c4ccccc4)C(C)=C1C3(C)C)[C@]1(OC(C)=O)CO[C@@H]1C[C@@H]2O [PACLITAXEL] | 4.2 | – | – | – | – | 1240 | – | 3.9 | – | – | 32.8 | – | 4.2 | – | – | 0.7 | 81.4 | – | 0.4 | – | Activity [36]: Active |
